Assay results of several laboratories.

Cc1nc2ccc(OCc3ccc(C(F)(F)F)cc3)cc2[nH]1  Vd/F (male BALB/c mouse; plasma; oral; 10 mg/kg): 7.35 L/kg
C[C@@H]1COCCN1c1cc(=O)n2c(n1)N(Cc1cncc(Cl)c1)[C@H](C(F)(F)F)CC2  Vd (C57BL/6 mouse; plasma; intraperitoneal; 10 mg/kg; single dose): 7.05 L/kg
CN(C)C(=O)c1cc2cnc(Nc3ccc(-c4ccc5c(=O)cc(N6CCOCC6)oc5c4)cc3)nc2n1C1CCCC1.Cl  Vd/F (BALB/c mouse; plasma; oral; 20 mg/kg): 17.7 L/kg
CC(C)(C)c1sc2ncnc(Oc3c(F)cccc3OC(F)(F)F)c2c1-c1ccc(Cl)cc1  Vd (mouse; plasma; intravenous; 1 mg/kg): 1.3 L/kg
COCC(=O)N1CCc2[nH]c3c(Cl)c(Cl)ccc3c2[C@@H]1C  Vd (C57BL/6 mouse; blood; intravenous; 1 mg/kg): 1.23 L/kg
NCc1cc2c(cc1F)C(=O)N(C1CCC(=O)NC1=O)C2 (centres unmarked)  Vd (male CD-1 mouse; plasma; intravenous; 1 mg/kg): 6.5 L/kg
OCc1nc2ccc(NCc3ccc(C(F)(F)F)cc3)cc2[nH]1  Vd (male BALB/c mouse; plasma; intravenous; 1 mg/kg): 4 L/kg
C=CCn1c(=O)c2cnc(Nc3ccc(N4CCN(C)CC4)cc3)nc2n1-c1ccc2c(n1)[C@@](O)(CC)CC2  Vd (mouse; plasma; intravenous; 3 mg/kg): 3.4 L/kg
CC(C)[C@@H](CS(=O)(=O)C(C)C)N1C(=O)[C@@](C)(CC(=O)O)C[C@H](c2cccc(Cl)c2)[C@H]1c1ccc(Cl)cc1  Vd/F (FVB mouse; plasma; oral; 20 mg/kg; single dose): 12.2 L/kg
O=C1CCC(N2Cc3cc(CO)c(F)cc3C2=O)C(=O)N1 (centres unmarked)  Vd (male CD-1 mouse; plasma; intravenous; 1 mg/kg): 2.8 L/kg
CCCC[C@@H](NC(=O)[C@@H](Cc1cn(C(=O)OC)c2ccccc12)NC(=O)[C@H](CC(C)(C)C)NC(=O)N1[C@H](C)CCC[C@@H]1C)C(=O)O  Vd (male CD-1 mouse; plasma; intravenous; 3 mg/kg): 6.6 L/kg
